pIC50: −log10 of the molar value. Blank lines part the entries; values can stand above or below the molecule they belong to. Active and inactive are the calls of the source. The rule behind the calls is not given here.
Columns and labels:
[1] = biological target: T1, Lysine-specific histone demethylase 1A (Homo sapiens, UniProt O60341); assay: Inhibition of recombinant LSD1 (unknown origin) using H3K4me2 as substrate by fluorescence assay
[2] = biological target: T1, Lysine-specific histone demethylase 1A; details: 1.6 uM
[3] = biological target: T1, Lysine-specific histone demethylase 1A; assay: Inhibition of LSD1 in human A549 cells assessed as accumulation of H3K4me1 after 96 hrs by Western blot analysis; format: cell-based
In short: (§1)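 A549 cells were treated with 0, 1 and 6 µM for 96 h, then lysed in RIPA buffer (50 mM Tris-HCl pH 7.5) with protease inhibitors. Lysates went through SDS-PAGE, PVDF transfer and probing for the histone mark, with ECL detection. Bands were quantified against total H3. Run at least three times; mean ± SD.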

[4] = biological target: T1, Lysine-specific histone demethylase 1A; assay: Inhibition of LSD1 in human A549 cells assessed as accumulation of H3K9me1 after 96 hrs by Western blot analysis; format: cell-based; in short: as §1
[5] = biological target: T1, Lysine-specific histone demethylase 1A; assay: Inhibition of LSD1 in human A549 cells assessed as accumulation of H3K9me1 up to 6 uM after 96 hrs by Western blot analysis; format: cell-based
In short: (§2)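 A549 cells exposed to 0, 1 or 6 µM for 96 h, lysed in RIPA buffer (pH 7.5) with protease inhibitors. Lysates (40 µg/lane) resolved by 10% or 12% SDS-PAGE and immunoblotted for H3K4me1/2 and H3K9me1/2. ECL read-out, quantified against total histone H3 loading control. At least three experiments, mean ± SD.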

[6] = biological target: T1, Lysine-specific histone demethylase 1A; assay: Inhibition of LSD1 in human A549 cells assessed as accumulation of H3K9me2 after 96 hrs by Western blot analysis; format: cell-based; in short: as §1
[7] = biological target: T1, Lysine-specific histone demethylase 1A; assay: Binding affinity to LSD1 in human A549 cells assessed as thermal stability by measuring temperature at 10 uM after 1 hr by thermal shift assay; format: cell-based
In short: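 CETSA: A549 cells (5 × 10⁵ per sample) were exposed 1 h to 10 µM compound or DMSO, washed in PBS, and resuspended in PBS with protease inhibitor. Samples were heated 3 min at the indicated temperatures (e.g. 46, 49, 52 °C), then freeze-thawed three times in liquid nitrogen. Soluble LSD1 was measured by western blot with a GAPDH control; three independent experiments.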

[8] = biological target: T1, Lysine-specific histone demethylase 1A; assay: Inhibition of LSD1 in human A549 cells assessed as accumulation of H3K4me2 after 96 hrs by Western blot analysis; format: cell-based; in short: as §1
[9] = test system: A549; assay: Up regulation of claudin-1 levels in human A549 cells up to 6 uM after 96 hrs by Western blot analysis; format: functional, cell-based
In short: (§3)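 A549 cells treated with 0, 1 or 6 µM for 96 h, harvested with trypsin and lysed in RIPA buffer (pH 7.5) with protease inhibitors. 40 lg protein/lane on SDS-PAGE, transferred to PVDF, probed overnight with specific primary antibodies. ECL detection, quantified against GAPDH loading control. At least three experiments, mean ± SD.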

[10] = test system: A549; assay: Down regulation of slug levels in human A549 cells up to 6 uM after 96 hrs by Western blot analysis; format: functional, cell-based; in short: as §3
[11] = test system: A549; assay: Down regulation of N-cadherin levels in human A549 cells up to 6 uM after 96 hrs by Western blot analysis; format: functional, cell-based; in short: as §3
[12] = biological target: T1, Lysine-specific histone demethylase 1A; assay: Inhibition of LSD1 in human A549 cells assessed as accumulation of H3K4me1 up to 6 uM after 96 hrs by Western blot analysis; format: cell-based; in short: as §2
[13] = biological target: T1, Lysine-specific histone demethylase 1A; assay: Inhibition of LSD1 in human A549 cells assessed as accumulation of H3K9me2 up to 6 uM after 96 hrs by Western blot analysis; format: cell-based; in short: as §2
[14] = biological target: T1, Lysine-specific histone demethylase 1A; assay: Inhibition of LSD1 in human A549 cells assessed as accumulation of H3K4me2 up to 6 uM after 96 hrs by Western blot analysis; format: cell-based; in short: as §2
[15] = test system: A549; assay: Up regulation of E-cadherin levels in human A549 cells up to 6 uM after 96 hrs by Western blot analysis; format: functional, cell-based; in short: as §3
[16] = test system: A549; assay: Antimigratory activity against human A549 cells at 6 uM after 48 hrs by wound healing assay; format: functional, cell-based
In short: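 Scratch wound assay in A549 monolayers: cells seeded at 1 × 10⁴ per well, incubated 24 h, then scratched with a pipette tip. Cultured 48 h in fresh medium with 1% FBS and varying compound concentrations, then photographed under an inverted microscope. At least three independent experiments, mean ± SD.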

[17] = test system: A549; assay: Down regulation of snail levels in human A549 cells up to 6 uM after 96 hrs by Western blot analysis; format: functional, cell-based; in short: as §3
[18] = test system: A549; assay: Effect on LSD1 expression in human A549 cells up to 6 uM after 96 hrs by Western blot analysis; format: functional, cell-based; in short: as §3
[19] = biological target: T2, MAO-B (Homo sapiens, UniProt P27338); assay: Inhibition of MAO-B (unknown origin) at 10 uM relative to control
T2 sequence (P27338 whole entry): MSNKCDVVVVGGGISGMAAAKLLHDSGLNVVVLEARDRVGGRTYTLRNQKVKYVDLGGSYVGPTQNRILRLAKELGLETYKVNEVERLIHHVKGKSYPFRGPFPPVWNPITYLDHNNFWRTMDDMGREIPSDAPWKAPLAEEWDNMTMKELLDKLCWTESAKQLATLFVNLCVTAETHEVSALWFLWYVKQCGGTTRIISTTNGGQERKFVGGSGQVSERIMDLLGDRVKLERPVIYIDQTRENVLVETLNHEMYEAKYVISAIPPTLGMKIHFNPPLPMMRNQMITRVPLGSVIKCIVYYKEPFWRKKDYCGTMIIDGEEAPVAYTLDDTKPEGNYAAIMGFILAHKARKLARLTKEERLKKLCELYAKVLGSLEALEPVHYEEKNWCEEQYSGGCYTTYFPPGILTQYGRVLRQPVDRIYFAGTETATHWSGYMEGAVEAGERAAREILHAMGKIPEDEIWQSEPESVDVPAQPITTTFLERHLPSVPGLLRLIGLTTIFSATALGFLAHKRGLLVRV

[20] = biological target: T3, MAO-A (Homo sapiens, UniProt P21397); assay: Inhibition of MAO-A (unknown origin) at 10 uM relative to control
T3 sequence (P21397 whole entry): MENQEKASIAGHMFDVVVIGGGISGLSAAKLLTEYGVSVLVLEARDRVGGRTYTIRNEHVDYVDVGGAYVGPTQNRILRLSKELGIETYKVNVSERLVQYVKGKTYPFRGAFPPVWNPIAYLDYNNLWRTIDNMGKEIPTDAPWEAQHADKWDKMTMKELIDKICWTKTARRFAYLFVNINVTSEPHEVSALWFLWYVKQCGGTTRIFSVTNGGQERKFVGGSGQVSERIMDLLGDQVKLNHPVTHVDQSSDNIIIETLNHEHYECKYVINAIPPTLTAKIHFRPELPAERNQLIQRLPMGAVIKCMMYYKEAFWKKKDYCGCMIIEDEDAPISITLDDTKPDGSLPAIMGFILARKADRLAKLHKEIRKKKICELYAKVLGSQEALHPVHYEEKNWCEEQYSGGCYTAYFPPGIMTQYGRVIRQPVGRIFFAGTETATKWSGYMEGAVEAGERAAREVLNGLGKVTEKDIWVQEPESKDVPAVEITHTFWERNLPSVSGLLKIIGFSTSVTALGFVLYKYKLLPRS

[21] = biological target: T2, MAO-B; assay: Inhibition of MAO-B (unknown origin) at 1 uM relative to control
[22] = test system: GES1; assay: Cytotoxicity against human GES-1 cells assessed as decrease in cell viability after 96 hrs by MTT assay; format: cell-based; details: GES1, 96 h
In short: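 GES-1 cells were grown in RPMI-1640 with 10% FBS at 37 °C and 5% CO₂. They were seeded at 3 × 10³ per well, left overnight, then given graded concentrations for 4 days (0.1% DMSO vehicle). MTT was added for 4 h at 37 °C, formazan dissolved in DMSO, and A570 read. Viability = (At/As) × 100% against solvent control.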

[23] = biological target: T1, Lysine-specific histone demethylase 1A; assay: Competitive inhibition of recombinant LSD1 (unknown origin) up to 1.25 uM using H3K4me2 as substrate in presence of FAD by Lineweaver-Burk plot analysis
[24] = biological target: T1, Lysine-specific histone demethylase 1A; assay: Inhibition of H3K4me2 binding to LSD1 in human A549 cells up to 6 uM after 96 hrs by immunoprecipitation assay; format: cell-based
In short: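 Co-IP: A549 cells were treated with 0 or 6 µM for 96 h, trypsinised, and lysed in IP lysis/wash buffer with protease inhibitors. LSD1 antibody was used as bait, and H3K4me2 bound to LSD1 was detected. Total cell lysate was blotted alongside with a GAPDH loading control.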

[25] = biological target: T1, Lysine-specific histone demethylase 1A; assay: Reversible inhibition of recombinant LSD1 (unknown origin) assessed as recovery of enzyme activity at 40 uM measured 1 hr after 80-fold dilution
In short: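 Dilution assay: 2.5 µg recombinant LSD1 was preincubated 1 h at 25 °C with 40 µM compound, 1.6 µM GSK2879552 or DMSO. Aliquots were then diluted 80-fold into HRP-coupled assay solution with substrate and compared with undiluted mixtures to assess recovery of LSD1 activity.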

[26] = biological target: T3, MAO-A; assay: Inhibition of MAO-A (unknown origin) at 1 uM relative to control
[27] = test system: A549; assay: Antimigratory activity against human A549 cells after 48 hrs by wound healing assay; format: functional, cell-based
In short: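 Scratch assay: cells seeded at 1 × 10⁴ per well and grown 24 h, then the monolayer was scratched with a pipette tip. Cells were then cultured 48 h in fresh medium with 1% FBS and graded compound concentrations. Wound closure was photographed under an inverted microscope. Run at least three times; mean ± SD.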

pIC50 [1]: < 4.30
Structure (SMILES): Cc1cc(N2CCCC(NC(=O)OC(C)(C)C)C2)n2nc(SCc3ccccc3)nc2n1 (stereo not drawn)

inhibition [2]: Active
Structure (SMILES): O=C(O)c1ccc(CN2CCC(CN[C@@H]3C[C@H]3c3ccccc3)CC2)cc1

pIC50 [1]: < 4.30
Structure (SMILES): Cc1cc(N2CCCC(N)C2)n2nc(SCc3ccccc3)nc2n1 (stereo not drawn)

Structure (SMILES): C/C(=N\NC(=O)c1cccc(S(=O)(=O)N2CCOCC2)c1)c1cc(Cl)ccc1O
pIC50 [1]: 7.61

pIC50 [1]: < 4.30
Structure (SMILES): Cc1cc(NN)n2nc(SCc3cccc4ccccc34)nc2n1

pIC50 [1]: < 4.30
Structure (SMILES): NNc1cc(-c2ccccc2)nc2nc(SCc3ccccc3)nn12

inhibition [3]: inactive | inhibition [4]: inactive | inhibition [5]: inactive | pIC50 [1]: < 4.30 | inhibition [6]: inactive | Activity [7]: inactive | inhibition [8]: inactive
Structure (SMILES): Cc1cc(NN)n2ncnc2n1

pIC50 [1]: < 4.30
Structure (SMILES): Cc1cc(N)n2nc(SCc3ccccc3)nc2n1

Structure (SMILES): c1ccc([C@@H]2C[C@H]2NC2CCNCC2)cc1 (racemic)
Activity [9]: Active | inhibition [3]: Dose-dependent effect | inhibition [5]: inactive | Activity [10]: Active | Activity [11]: Active | inhibition [12]: Active | inhibition [6]: Dose-dependent effect | inhibition [13]: Active | inhibition [14]: Active | Activity [15]: Active | inhibition [16]: Active | inhibition [8]: Dose-dependent effect | Activity [17]: Active | Activity [18]: inactive

inhibition [3]: Dose-dependent effect | inhibition at 10 µM [19]: 43% | inhibition at 10 µM [20]: 36% | inhibition [4]: Dose-dependent effect | inhibition at 1 µM [21]: 15% | inhibition [23]: Active | pIC50 [1]: 6.05 | inhibition [24]: Active | inhibition [6]: Dose-dependent effect | inhibition [25]: Active | T [7]: 52 °C | inhibition at 1 µM [26]: 21% | inhibition [8]: Dose-dependent effect
Structure (SMILES): Cc1cc(NN)n2nc(SCc3ccccc3)nc2n1
Activity [9]: Active | Activity [10]: Active | pIC50 [22]: < 4.30 | Activity [11]: Active | Activity [15]: Active | Activity [17]: Active | Activity [27]: Dose-dependent effect | Activity [18]: inactive

pIC50 [1]: < 4.30
Structure (SMILES): Cc1cc(NCCN)n2nc(SCc3ccccc3)nc2n1

pIC50 [1]: < 4.30
Structure (SMILES): Cc1cc(NCCOCCOCCN)n2nc(SCc3ccccc3)nc2n1

pIC50 [1]: < 4.30
Structure (SMILES): CNCCN(C)c1cc(C)nc2nc(SCc3ccccc3)nn12

pIC50 [1]: < 4.30
Structure (SMILES): Cc1cc(N(C)CCN(C)C)n2nc(SCc3ccccc3)nc2n1

From ChEMBL document CHEMBL4400535, “Experience-based discovery (EBD) of aryl hydrazines as new scaffolds for the development of LSD1/KDM1A inhibitors” (Eur J Med Chem, 2019)
